From ChEMBL document CHEMBL3297663, “Synthesis and evaluation of (E)-2-(acrylamido)cyclohex-1-enecarboxylic acid derivatives as HCA1, HCA2, and HCA3 receptor agonists” (Bioorg Med Chem, 2014) come the findings set out here.

Type in all cases: functional, cell-based
The target in assay [1] is T1, Hydroxycarboxylic acid receptor 2 (Homo sapiens, UniProt Q8TDS4). The experiment in a line: Agonist activity at human HCA2 receptor expressed in Flp-In-293 cells assessed as inhibition of forskolin-induced cAMP accumulation at 50 uM after 30 mins. Summed up: (§1)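 Flp-In-293 cells stably transfected with HCA receptor plasmids were plated at 10,000 cells/well. They were stimulated with forskolin plus compound for 30 min in PBS with 2% BSA and 0.5 mM IBMX. Inhibition of cAMP accumulation at a single compound concentration is expressed as % of the forskolin-stimulated level (set to 100%). Values are mean ± SD of at least three experiments, each in duplicate.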
T1 sequence (Q8TDS4 whole entry): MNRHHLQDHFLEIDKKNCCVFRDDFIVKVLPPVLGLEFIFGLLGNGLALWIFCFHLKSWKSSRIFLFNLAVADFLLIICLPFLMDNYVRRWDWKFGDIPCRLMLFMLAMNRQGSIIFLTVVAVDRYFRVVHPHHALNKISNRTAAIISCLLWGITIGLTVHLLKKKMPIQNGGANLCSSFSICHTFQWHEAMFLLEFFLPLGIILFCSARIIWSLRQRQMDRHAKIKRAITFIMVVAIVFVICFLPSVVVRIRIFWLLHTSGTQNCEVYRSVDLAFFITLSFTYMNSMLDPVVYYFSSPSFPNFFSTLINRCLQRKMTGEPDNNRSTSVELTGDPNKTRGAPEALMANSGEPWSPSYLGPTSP
For orientation: Changes in cAMP serve as a functional read-out for many G protein-coupled receptors.

The target of assay [2] is Hydroxycarboxylic acid receptor 3 (Homo sapiens) (UniProt P49019). The experiment in a line: Agonist activity at human HCA3 receptor expressed in Flp-In-293 cells assessed as inhibition of forskolin-induced cAMP accumulation up to 50 uM after 30 mins. A digest of the protocol: (§2)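 Stable HCA-expressing Flp-In-293 cells (10,000/well) were treated with compound plus forskolin for 30 min in PBS containing 2% BSA and 0.5 mM IBMX. The value is the maximal % inhibition of forskolin-stimulated cAMP, with the forskolin-only level taken as 100%. Data are mean ± SD from at least three experiments, each in duplicate.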
Hydroxycarboxylic acid receptor 3 (Homo sapiens), sequence (P49019 whole entry): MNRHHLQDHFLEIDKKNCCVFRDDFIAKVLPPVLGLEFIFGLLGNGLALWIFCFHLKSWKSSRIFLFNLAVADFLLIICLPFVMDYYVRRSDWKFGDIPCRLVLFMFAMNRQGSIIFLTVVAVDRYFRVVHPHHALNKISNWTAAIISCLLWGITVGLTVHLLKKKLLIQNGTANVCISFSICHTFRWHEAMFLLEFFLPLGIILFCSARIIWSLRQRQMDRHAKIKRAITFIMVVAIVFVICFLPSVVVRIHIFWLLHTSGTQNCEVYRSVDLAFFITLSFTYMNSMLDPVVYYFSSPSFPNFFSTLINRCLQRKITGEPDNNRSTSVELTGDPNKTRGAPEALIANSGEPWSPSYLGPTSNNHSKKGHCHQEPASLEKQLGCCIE

Assay [3] deals with Hydroxycarboxylic acid receptor 1 (Homo sapiens) (UniProt Q9BXC0). The experiment in a line: Agonist activity at human HCA1 receptor expressed in Flp-In-293 cells assessed as inhibition of forskolin-induced cAMP accumulation up to 50 uM after 30 mins. A digest of the protocol: as §2
Hydroxycarboxylic acid receptor 1 (Homo sapiens), sequence (Q9BXC0 whole entry): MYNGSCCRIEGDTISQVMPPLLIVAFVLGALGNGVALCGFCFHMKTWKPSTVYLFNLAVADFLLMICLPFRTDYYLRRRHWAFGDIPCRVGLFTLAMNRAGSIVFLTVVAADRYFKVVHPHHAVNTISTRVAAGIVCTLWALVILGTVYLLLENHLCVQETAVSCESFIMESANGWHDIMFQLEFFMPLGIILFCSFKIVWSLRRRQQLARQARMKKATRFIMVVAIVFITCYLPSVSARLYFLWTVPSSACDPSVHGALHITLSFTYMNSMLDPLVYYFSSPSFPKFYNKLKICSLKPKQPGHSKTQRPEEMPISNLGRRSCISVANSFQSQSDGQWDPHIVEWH
Assay [4] concerns the target Hydroxycarboxylic acid receptor 3 (Homo sapiens) (UniProt P49019). Description: Agonist activity at human HCA3 receptor expressed in Flp-In-293 cells assessed as inhibition of forskolin-induced cAMP accumulation at 50 uM after 30 mins. A digest of the protocol: as §1
Assay [5] deals with Hydroxycarboxylic acid receptor 1 (Homo sapiens) (UniProt Q9BXC0). The experiment in a line: Agonist activity at human HCA1 receptor expressed in Flp-In-293 cells assessed as inhibition of forskolin-induced cAMP accumulation at 50 uM after 30 mins. Summed up: as §1
The target of assay [6] is T1, Hydroxycarboxylic acid receptor 2. The experiment in a line: Agonist activity at human HCA2 receptor expressed in Flp-In-293 cells assessed as inhibition of forskolin-induced cAMP accumulation up to 50 uM after 30 mins. A digest of the protocol: as §2
Assay [7] has the same target. Description: Agonist activity at human HCA2 receptor expressed in Flp-In-293 cells assessed as inhibition of forskolin-induced cAMP accumulation after 30 mins. Summed up: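 EC50 values come from an intracellular cAMP assay in Flp-In-293 cells stably expressing the receptor (10,000 cells/well). Cells were co-incubated 30 min with forskolin and compound in PBS, 2% BSA and 0.5 mM IBMX. Values are mean ± SD of at least three experiments, each in duplicate.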

The source made the active and inactive calls. The rule behind the calls is not given here.

The inhibition is the drop in the measured response relative to a control, in per cent. With `O=C(/C=C/c1ccc2cccc(O)c2n1)NC1=C(C(=O)O)CCCC1`, the inhibition in assay [1] is 27%. Further, the inhibition result in assay [2] and in assay [3] was “inactive” in each case.
For `COc1nc2ccccc2cc1/C=C/C(=O)NC1=C(C(=O)O)CCCC1`, the figures for the inhibition in assay [1], in assay [4] and in assay [5] were 59%, 58% and 27%, respectively.
On to `O=C(/C=C/c1cc2c(cc1Br)OCO2)NC1=C(C(=O)O)CCCC1`, for which the inhibition in assay [1] stood at 24%; in assay [4] it was 54%. Further, the inhibition result in assay [3] was “inactive”.
`COc1ccc2cc(/C=C/C(=O)NC3=C(C(=O)O)CCCC3)ccc2c1`: the inhibition entry in assay [2] and in assay [6] was “inactive” in each case. Also, the inhibition in assay [5] came to 26%.
With `O=C(O)C1=C(NC(=O)[C@H]2C[C@H]2c2ccc3ccccc3c2)CCCC1` (racemic), in assay [1], the inhibition stood at 34%. Further, the inhibition entry in assay [2] and in assay [3] was “inactive” each time.
As a reminder, the EC50 is the concentration giving half of the maximal effect. Broadly, the Emax is the size of the effect at its maximum, as opposed to the concentration needed. On to `O=C(/C=C/c1ccc2cc(O)ccc2c1)NC1=C(C(=O)O)CCCC1`, for which, in assay [2], the inhibition result was “inactive”. For the same molecule, in assay [7], the EC50 was found to be 1.4 µM and the Emax was found to be 96%. Besides, the inhibition result in assay [3] is “inactive”.
As to `O=C(CCc1ccc2ncccc2c1)NC1=C(C(=O)O)CCCC1`, the inhibition is 70% in assay [1], 60% in assay [4] and 26% in assay [5].
Regarding `O=C(/C=C/c1ccc2c(c1)OCCO2)NC1=C(C(=O)O)CCCC1`, the inhibition in assay [4] was 66%. Also, in assay [7], the half-maximal effective concentration (EC50) is 6.8 µM and the maximal response (Emax) is 93%. Further, the inhibition result in assay [3] is “inactive”.
Regarding `O=C(/C=C/c1ccc2ccccc2n1)NC1=C(C(=O)O)CCCC1`, the inhibition result in assay [2] is “inactive”. Also, in assay [7], the EC50 was found to be 4.1 µM and the Emax turned out to be 99%. Also, the inhibition entry in assay [3] was “inactive”.
On to `COc1ccc(/C=C/C(=O)NC2=C(C(=O)O)CCCC2)cc1OC`, for which the results for the inhibition in assay [1], in assay [4] and in assay [5] were 51%, 58% and 31%, respectively.
On to `O=C(/C=C/C#Cc1ccccc1)NC1=C(C(=O)O)CCCC1`, for which the inhibition in assay [4] stood at 56%. Besides, in assay [7], the EC50 is 3.6 µM and the Emax worked out at 90%. The inhibition result in assay [3] was “inactive”.
As for `O=C(/C=C/c1ccnc2ccccc12)NC1=C(C(=O)O)CCCC1`, the inhibition entry in assay [2], in assay [6] and in assay [3] was “inactive” in each case.
Take `O=C(/C=C/c1cc2c(cc1Cl)OCO2)NC1=C(C(=O)O)CCCC1`: the inhibition in assay [1] was found to be 17%; in assay [4], 59%; in assay [5] it was 34%.
In the case of `Cc1ccc2cc(/C=C/C(=O)NC3=C(C(=O)O)CCCC3)ccc2n1`, the inhibition entry in assay [2], in assay [6] and in assay [3] was “inactive” in each case.
Consider `O=C(/C=C/c1ccc2c(c1)OCO2)NC1=C(C(=O)O)CCCC1`, for which, in assay [4], the inhibition was 26%. For the same molecule, in assay [7], the concentration giving a half-maximal response (EC50) is 5.8 µM and the Emax was found to be 83%. Further, the inhibition entry in assay [3] was “inactive”.
As for `O=C(/C=C/c1ccc2ccccc2c1)NC1=C(C(=O)O)CCCC1`, the inhibition entry in assay [2] was “inactive”. The inhibition in assay [5] came to 14%. Further, in assay [7], the EC50 came to 4.5 µM and the Emax is 94%.
For `COc1ccc2nc(Cl)c(CCC(=O)NC3=C(C(=O)O)CCCC3)cc2c1`, the inhibition in assay [4] is 53%. Further, in assay [5], the inhibition stood at 24%. In assay [7], the EC50 is 4.1 µM and the Emax was 91%.
On the same counts, the results for `O=C(O)C1=C(NC(=O)[C@@H]2C[C@H]2c2ccc3ccccc3c2)CCCC1` (racemic) are 55%, 40%, 12.5 µM and 96%.
Consider `O=C(CCc1cccc2cccnc12)NC1=C(C(=O)O)CCCC1`, for which the inhibition in assay [1] is 60%; in assay [4], 55%. Also, the inhibition result in assay [3] is “inactive”.
For `O=C(/C=C/c1cc2ccccc2nc1Cl)NC1=C(C(=O)O)CCCC1`, the inhibition in assay [4] was found to be 52%. Besides, in assay [5], the inhibition was determined as 37%. In addition, in assay [7], the EC50 is 27.4 µM and the Emax stood at 79%.
For the molecule `O=C(CCc1ccc2cc(O)ccc2c1)NC1=C(C(=O)O)CCCC1`, in assay [2], the inhibition entry was “inactive”. Further, in assay [5], the inhibition turned out to be 26%. Besides, in assay [7], the 50% effective concentration (EC50) stood at 1.9 µM and the Emax was 97%.
`COc1ccc(/C=C/C(=O)NC2=C(C(=O)O)CCCC2)c(Cl)c1OC`: the inhibition in assay [4] worked out at 48%. In addition, the inhibition in assay [5] worked out at 36%. Besides, in assay [7], the concentration for a half-maximal effect (EC50) worked out at 26.3 µM and the Emax was 95%.
The corresponding values for `O=C(CCc1ccc2c(c1)OCO2)NC1=C(C(=O)O)CCCC1` are 62%, 28%, 51.6 µM and 85%.
For the molecule `O=C(C#Cc1ccc2cc(O)ccc2c1)NC1=C(C(=O)O)CCCC1`, the inhibition result in assay [2] is “inactive”. For the same molecule, in assay [7], the 50% effective concentration (EC50) came out at 0.9 µM and the maximal response (Emax) came to 98%. For the same molecule, the inhibition entry in assay [3] is “inactive”.
As to `O=C(CCc1ccc2ccccc2c1)NC1=C(C(=O)O)CCCC1`, the results for the inhibition in assay [4] and in assay [5] were 66% and 41%, respectively. The concentration for a half-maximal effect (EC50) in assay [7] was found to be 8.3 µM. Besides, in assay [7], the Emax was found to be 97%.
Consider `COc1ccc2nc(Cl)c(/C=C/C(=O)NC3=C(C(=O)O)CCCC3)cc2c1`, for which the inhibition entry in assay [2] was “inactive”. Also, the inhibition in assay [5] stood at 21%. In assay [7], the EC50 stood at 6.3 µM and the Emax was found to be 86%.
Turning to `Cc1ccc2cc(CCC(=O)NC3=C(C(=O)O)CCCC3)ccc2n1`, in assay [4], the inhibition came out at 54%. In assay [5], the inhibition amounted to 23%. Besides, in assay [7], the EC50 turned out to be 36.4 µM and the maximal response (Emax) came to 82%.
On to `O=C(/C=C/c1ccc2ncccc2c1)NC1=C(C(=O)O)CCCC1`, for which the inhibition in assay [1] was 68%; in assay [4], 39%; in assay [5], 24%.
As to `COc1cc(/C=C/C(=O)NC2=C(C(=O)O)CCCC2)cc(Br)c1OC`, the values for the inhibition in assay [1] and in assay [4] were 23% and 46%, respectively. Also, the inhibition result in assay [3] was “inactive”.
On to `COc1cc2nc(/C=C/C(=O)NC3=C(C(=O)O)CCCC3)ccc2c(OC)c1OC`, for which the inhibition in assay [1] came out at 53%; in assay [4], 61%; in assay [5], 38%.
Consider `O=C(/C=C/c1cccc2cccnc12)NC1=C(C(=O)O)CCCC1`, for which the inhibition in assay [4] was 54%. Besides, the inhibition result in assay [6] and in assay [3] was “inactive” throughout.
